Data reported in ChEMBL document CHEMBL4342471, “Discovery of Thieno[2,3-d]pyrimidine-Based Hydroxamic Acid Derivatives as Bromodomain-Containing Protein 4/Histone Deacetylase Dual Inhibitors Induce Autophagic Cell Death in Colorectal Carcinoma Cells” (J Med Chem, 2020).
pIC50: −log10 of the molar value. Activity calls are given as the source filed them. The calls are words filed in the database; no cut-off is given here.

Assays:
[1] = AUC (0 to infinity) in Sprague-Dawley rat at 30 mg/kg, iv administered as bolus dose measured up to 1440 mins by UPLC-QTOF/MS analysis; format: ADME, organism-based; design: dose 30 mg/kg, route intravenous, time infinity; settings: in vivo
SW480 = experiment: Cytotoxicity against human SW480 cells assessed as reduction in cell viability; format: functional, cell-based
Summary of the method: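 Antiproliferative IC50 values were measured by MTT assay across a panel of colorectal carcinoma cell lines and normal colorectal epithelial cells.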

[2] = target: T1, Bromodomain-containing protein 4 (Homo sapiens, UniProt O60885); experiment: Inhibition of GST-tagged BRD4 bromodomain (unknown origin) using biotinylated histone H4KAc peptide (1 to 21 residues) as substrate by HTRF assay
HCT-116 [3] = experiment: Induction of apoptosis in human HCT116 cells assessed as early apoptotic cells at 0.2 uM by Annexin-V FITC/propidium iodide staining-based flow cytometry (reference value: 2.8 %); format: functional
[4] = target: Bromodomain-containing protein 3 (Homo sapiens, UniProt Q15059); experiment: Inhibition of human recombinant His-tagged BRD3 BD2 domain expressed in Escherichia coli BL21(DE3)-R3-pRARE2 cells by AlphaScreen assay
Chain of Bromodomain-containing protein 3 (Q15059 whole entry, the tested form may be a part): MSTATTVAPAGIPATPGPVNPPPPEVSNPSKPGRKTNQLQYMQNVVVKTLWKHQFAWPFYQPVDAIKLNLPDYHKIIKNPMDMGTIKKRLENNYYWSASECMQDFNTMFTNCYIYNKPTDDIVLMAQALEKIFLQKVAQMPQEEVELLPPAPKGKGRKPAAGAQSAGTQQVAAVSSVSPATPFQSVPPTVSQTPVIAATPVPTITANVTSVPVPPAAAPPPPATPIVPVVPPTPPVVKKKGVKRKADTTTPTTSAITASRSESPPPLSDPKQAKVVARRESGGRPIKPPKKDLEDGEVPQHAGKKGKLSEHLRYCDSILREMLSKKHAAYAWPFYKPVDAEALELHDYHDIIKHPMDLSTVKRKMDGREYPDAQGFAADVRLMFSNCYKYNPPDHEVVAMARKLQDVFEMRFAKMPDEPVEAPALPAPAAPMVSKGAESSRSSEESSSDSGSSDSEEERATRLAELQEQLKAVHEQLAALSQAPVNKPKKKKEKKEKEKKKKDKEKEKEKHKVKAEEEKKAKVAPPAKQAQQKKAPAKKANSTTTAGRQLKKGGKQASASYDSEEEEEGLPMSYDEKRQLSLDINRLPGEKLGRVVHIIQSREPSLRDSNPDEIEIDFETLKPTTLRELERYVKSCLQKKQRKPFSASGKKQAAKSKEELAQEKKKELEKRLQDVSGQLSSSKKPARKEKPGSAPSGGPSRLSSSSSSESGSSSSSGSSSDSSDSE

[5] = target: Polyamine deacetylase HDAC10 (Homo sapiens, UniProt Q969S8); experiment: Inhibition of HDAC10 (unknown origin) using biotinylated histone H3 KAc peptide (1 to 21 residues) as substrate by HTRF assay
Chain of Polyamine deacetylase HDAC10 (Q969S8 whole entry, the tested form may be a part): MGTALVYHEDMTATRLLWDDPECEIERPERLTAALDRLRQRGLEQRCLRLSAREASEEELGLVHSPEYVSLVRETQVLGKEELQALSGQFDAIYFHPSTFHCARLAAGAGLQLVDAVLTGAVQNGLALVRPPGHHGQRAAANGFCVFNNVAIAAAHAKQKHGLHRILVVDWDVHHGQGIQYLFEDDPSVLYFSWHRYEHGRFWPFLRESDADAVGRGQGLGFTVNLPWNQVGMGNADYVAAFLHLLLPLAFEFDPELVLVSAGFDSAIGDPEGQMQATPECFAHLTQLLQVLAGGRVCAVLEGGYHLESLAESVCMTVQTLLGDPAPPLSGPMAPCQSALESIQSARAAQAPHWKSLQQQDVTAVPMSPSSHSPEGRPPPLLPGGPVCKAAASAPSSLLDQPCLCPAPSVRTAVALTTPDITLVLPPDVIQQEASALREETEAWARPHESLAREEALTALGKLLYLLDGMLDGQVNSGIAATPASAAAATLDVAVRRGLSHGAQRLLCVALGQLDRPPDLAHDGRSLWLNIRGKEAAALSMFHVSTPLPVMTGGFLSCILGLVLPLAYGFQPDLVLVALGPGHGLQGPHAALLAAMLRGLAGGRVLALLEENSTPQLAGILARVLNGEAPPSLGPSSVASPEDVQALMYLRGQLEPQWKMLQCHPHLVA

Histone deacetylase 9 = Histone deacetylase 9 (Homo sapiens, UniProt Q9UKV0); experiment: Inhibition of HDAC9 (unknown origin) using biotinylated histone H3 KAc peptide (1 to 21 residues) as substrate by HTRF assay
Chain of Histone deacetylase 9 (Q9UKV0 whole entry, the tested form may be a part): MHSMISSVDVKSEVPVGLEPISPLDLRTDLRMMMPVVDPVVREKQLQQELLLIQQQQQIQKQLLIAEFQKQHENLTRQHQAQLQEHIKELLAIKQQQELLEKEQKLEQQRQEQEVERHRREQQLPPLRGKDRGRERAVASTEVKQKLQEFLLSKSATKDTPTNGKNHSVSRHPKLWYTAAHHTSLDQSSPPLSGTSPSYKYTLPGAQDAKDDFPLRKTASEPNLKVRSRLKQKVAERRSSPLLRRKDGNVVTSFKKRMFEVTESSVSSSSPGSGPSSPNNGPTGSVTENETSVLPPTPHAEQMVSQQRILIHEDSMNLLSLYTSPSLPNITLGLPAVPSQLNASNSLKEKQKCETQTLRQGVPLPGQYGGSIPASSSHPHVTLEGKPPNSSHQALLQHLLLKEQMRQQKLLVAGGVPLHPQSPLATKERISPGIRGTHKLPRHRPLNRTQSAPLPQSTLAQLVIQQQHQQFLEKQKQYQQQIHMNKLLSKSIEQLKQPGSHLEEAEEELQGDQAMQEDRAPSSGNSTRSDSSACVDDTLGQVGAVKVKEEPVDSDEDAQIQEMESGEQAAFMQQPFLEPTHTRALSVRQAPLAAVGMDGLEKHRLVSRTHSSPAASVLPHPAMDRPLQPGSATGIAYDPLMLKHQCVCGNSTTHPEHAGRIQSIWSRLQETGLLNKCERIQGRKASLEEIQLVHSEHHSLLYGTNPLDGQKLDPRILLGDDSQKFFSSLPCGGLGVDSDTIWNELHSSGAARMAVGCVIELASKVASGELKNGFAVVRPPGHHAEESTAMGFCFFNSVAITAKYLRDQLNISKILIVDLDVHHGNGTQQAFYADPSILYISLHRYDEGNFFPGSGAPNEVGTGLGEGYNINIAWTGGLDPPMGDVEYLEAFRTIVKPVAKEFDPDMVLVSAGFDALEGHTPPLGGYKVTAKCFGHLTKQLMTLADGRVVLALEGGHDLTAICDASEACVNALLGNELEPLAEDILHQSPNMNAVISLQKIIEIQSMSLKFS

Histone deacetylase 5 = Histone deacetylase 5 (Homo sapiens, UniProt Q9UQL6); experiment: Inhibition of HDAC5 (unknown origin) using biotinylated histone H3 KAc peptide (1 to 21 residues) as substrate by HTRF assay
Chain of Histone deacetylase 5 (Q9UQL6 whole entry, the tested form may be a part): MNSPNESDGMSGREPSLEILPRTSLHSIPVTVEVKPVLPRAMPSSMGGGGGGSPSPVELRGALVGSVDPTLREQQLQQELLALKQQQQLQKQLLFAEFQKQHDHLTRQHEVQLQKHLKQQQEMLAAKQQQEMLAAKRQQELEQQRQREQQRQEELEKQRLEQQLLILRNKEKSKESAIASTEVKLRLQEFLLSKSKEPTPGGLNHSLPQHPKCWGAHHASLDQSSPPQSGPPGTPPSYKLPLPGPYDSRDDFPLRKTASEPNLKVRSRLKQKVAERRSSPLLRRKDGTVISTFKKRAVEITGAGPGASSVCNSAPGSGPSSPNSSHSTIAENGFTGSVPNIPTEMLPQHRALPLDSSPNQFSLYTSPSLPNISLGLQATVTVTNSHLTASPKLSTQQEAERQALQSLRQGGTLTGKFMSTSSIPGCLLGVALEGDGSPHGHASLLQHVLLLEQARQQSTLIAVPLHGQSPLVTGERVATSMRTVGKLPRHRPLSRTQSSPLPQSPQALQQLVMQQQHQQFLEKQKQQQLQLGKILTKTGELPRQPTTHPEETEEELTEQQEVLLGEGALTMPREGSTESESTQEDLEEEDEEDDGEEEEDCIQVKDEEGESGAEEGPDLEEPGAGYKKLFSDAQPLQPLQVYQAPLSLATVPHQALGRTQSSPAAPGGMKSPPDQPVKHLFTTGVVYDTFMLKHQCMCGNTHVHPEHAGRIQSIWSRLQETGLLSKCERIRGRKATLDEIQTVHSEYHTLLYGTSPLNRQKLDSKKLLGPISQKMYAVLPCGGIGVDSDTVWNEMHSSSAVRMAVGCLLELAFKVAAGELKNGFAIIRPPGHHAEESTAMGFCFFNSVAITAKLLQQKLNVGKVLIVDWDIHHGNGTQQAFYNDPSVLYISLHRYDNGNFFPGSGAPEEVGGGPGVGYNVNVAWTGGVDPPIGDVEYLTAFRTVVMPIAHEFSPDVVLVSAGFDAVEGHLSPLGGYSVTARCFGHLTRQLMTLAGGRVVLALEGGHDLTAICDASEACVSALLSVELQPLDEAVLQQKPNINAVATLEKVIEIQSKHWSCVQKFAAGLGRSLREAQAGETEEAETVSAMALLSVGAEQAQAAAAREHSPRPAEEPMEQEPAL

Histone deacetylase 4 = Histone deacetylase 4 (Homo sapiens, UniProt P56524); experiment: Inhibition of HDAC4 (unknown origin) using biotinylated histone H3 KAc peptide (1 to 21 residues) as substrate by HTRF assay
Chain of Histone deacetylase 4 (P56524 whole entry, the tested form may be a part): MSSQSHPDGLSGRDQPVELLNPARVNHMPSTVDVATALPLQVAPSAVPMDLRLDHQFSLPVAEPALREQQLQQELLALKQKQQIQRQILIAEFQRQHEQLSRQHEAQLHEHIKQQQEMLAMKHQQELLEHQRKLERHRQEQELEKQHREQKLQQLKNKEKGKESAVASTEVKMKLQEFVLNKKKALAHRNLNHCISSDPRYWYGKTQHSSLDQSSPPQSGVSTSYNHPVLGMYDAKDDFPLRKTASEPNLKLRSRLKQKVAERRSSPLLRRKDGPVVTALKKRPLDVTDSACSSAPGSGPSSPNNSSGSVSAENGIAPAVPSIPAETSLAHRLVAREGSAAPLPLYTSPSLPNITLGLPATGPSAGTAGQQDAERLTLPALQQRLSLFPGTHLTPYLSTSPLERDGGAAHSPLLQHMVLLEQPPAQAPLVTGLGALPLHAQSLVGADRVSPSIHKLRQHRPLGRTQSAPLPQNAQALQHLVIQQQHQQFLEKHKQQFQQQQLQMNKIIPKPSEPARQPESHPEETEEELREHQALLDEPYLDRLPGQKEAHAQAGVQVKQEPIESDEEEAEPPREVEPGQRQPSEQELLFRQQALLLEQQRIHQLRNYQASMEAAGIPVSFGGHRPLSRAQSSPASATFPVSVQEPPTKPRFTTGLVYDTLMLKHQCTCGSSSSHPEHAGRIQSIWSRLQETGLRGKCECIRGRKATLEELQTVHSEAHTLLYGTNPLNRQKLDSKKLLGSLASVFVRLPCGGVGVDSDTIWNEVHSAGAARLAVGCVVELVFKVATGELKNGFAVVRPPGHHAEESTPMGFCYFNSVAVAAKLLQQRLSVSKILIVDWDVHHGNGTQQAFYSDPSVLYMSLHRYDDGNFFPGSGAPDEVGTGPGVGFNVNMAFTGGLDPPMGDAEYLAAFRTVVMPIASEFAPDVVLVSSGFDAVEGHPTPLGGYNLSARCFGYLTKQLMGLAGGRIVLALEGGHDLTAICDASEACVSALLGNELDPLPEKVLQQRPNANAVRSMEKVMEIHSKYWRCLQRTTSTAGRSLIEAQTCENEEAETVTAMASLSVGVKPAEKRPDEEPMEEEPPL

Histone deacetylase 2 = Histone deacetylase 2 (Homo sapiens, UniProt Q92769)
Chain of Histone deacetylase 2 (Q92769 whole entry): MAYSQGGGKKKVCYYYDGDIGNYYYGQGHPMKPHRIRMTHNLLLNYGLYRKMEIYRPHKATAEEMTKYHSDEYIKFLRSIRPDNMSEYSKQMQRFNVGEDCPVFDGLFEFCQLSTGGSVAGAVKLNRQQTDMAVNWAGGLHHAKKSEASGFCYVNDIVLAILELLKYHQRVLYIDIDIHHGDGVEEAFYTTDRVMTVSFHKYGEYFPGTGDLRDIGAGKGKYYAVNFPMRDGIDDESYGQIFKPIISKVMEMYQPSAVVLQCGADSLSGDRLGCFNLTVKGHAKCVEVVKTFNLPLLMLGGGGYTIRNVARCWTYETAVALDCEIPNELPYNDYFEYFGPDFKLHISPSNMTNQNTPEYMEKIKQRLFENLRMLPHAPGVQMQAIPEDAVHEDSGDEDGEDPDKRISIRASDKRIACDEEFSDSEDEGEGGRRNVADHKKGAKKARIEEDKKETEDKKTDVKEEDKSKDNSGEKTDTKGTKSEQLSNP

HCT-116 [6] = experiment: Induction of apoptotic cell death in human HCT116 cells by Annexin-V FITC/propidium iodide staining-based flow cytometry; format: functional
[7] = target: T1, Bromodomain-containing protein 4; experiment: Inhibition of BRD4 in human HCT116 cells assessed as reduction in C-myc level at 0.2 to 0.5 uM measured after 24 hrs by Western blot analysis; format: cell-based
[8] = target: T1, Bromodomain-containing protein 4; experiment: Inhibition of BRD4 in human HCT116 cells transfected with GFP-LC3 assessed as induction of autophagy by measuring increase in LC3 puncta at 0.5 uM measured after 24 hrs by confocal fluorescence microscopy; format: cell-based
Summary of the method: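 HCT-116 cells transfected with GFP-LC3 plasmid, then incubated 24 h with 0.5 µM test agent; LC3 puncta (autophagosomes) imaged by confocal fluorescence microscopy.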

[9] = target: T1, Bromodomain-containing protein 4; experiment: Inhibition of BRD4 in human HCT116 cells assessed as induction of autophagy by measuring upregulation of beclin1 expression at 0.2 to 0.5 uM measured after 24 hrs by Western blot analysis; format: cell-based
[10] = target: T1, Bromodomain-containing protein 4; experiment: Inhibition of BRD4 in human HCT116 cells assessed as induction of autophagy by measuring increase in cleavage of LC3-I to LC3-II measured after 24 hrs by Western blot analysis; format: cell-based
HCT-116 [11] = experiment: Cytotoxicity against human HCT116 cells assessed as reduction in cell viability at 0.5 uM incubated for 24 to 48 hrs in presence of 500 uM type 3 PI3K inhibitor, 3-MA by MTT assay; format: functional, cell-based
Summary of the method: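 HCT-116 viability was read by MTT after treatment with 0.5 μM compound, with or without the autophagy inhibitor 3-MA at 500 μM.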

[12] = target: T1, Bromodomain-containing protein 4; experiment: Inhibition of BRD4 in human HCT116 cells transfected with ATG5 siRNA assessed as activation of AMPK-alpha at 0.5 uM by Western blot analysis; format: cell-based
Summary of the method: (§1)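 HCT-116 cells first transfected with ATG5 siRNA or scramble siRNA; after silencing, exposed to 0.5 µM test agent or normal saline, then ATG5, AMPKα, p-AMPKα, p62 and LC3 protein assessed by western blot.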

[13] = target: T1, Bromodomain-containing protein 4; experiment: Inhibition of BRD4 in human HCT116 cells transfected with ATG5 siRNA assessed as induction of autophagy by measuring p62 degradation at 0.5 uM by Western blot analysis; format: cell-based; summary of the method: as §1
Mus musculus = experiment: In vivo inhibition of BRD4 in BALB/cAnNCrl mouse xenografted with human HCT116 cells assessed as decrease in c-Myc expression in tumor tissue at 15 to 30 mg/kg, po administered on day 1 to day 19 measured on day 19 by immunohistochemical analysis; format: functional, organism-based
Summary of the method: (§2)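 HCT-116 xenograft mice were dosed orally at 15 or 30 mg/kg, or 30 mg/kg for reference agents, for 19 days, with vehicle or saline controls. Tumor sections were stained for Ki-67, c-Myc, Ac-H3, BRD4, LC3-II, LIFR and p-STAT3 by immunohistochemistry, and TUNEL staining was used as the apoptosis marker.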

HCT-116 [14] = experiment: Antitumor activity against human HCT116 cells xenografted in BALB/cAnNCrl mouse assessed as increase in TUNEL positive apoptotic nuclei in tumor tissue at 15 to 30 mg/kg, po administered on day 1 to day 19 measured on day 19 by TUNEL assay; format: functional, organism-based; summary of the method: as §2
[15] = Toxicity in BALB/cAnNCrl mouse xenografted with human HCT116 cells assessed as effect on kidney morphological changes at 15 to 30 mg/kg, po administered on day 1 to day 19 measured on day 19 by hematoxylin and eosin staining based assay; format: organism-based; settings: in vivo
Summary of the method: (§3)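 HCT-116 xenograft mice dosed orally at 15 or 30 mg/kg for 19 days, saline as vehicle control; body weights tracked, and main organs sectioned and H&E-stained at study end.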

[16] = Toxicity in BALB/cAnNCrl mouse xenografted with human HCT116 cells assessed as effect on spleen morphological changes at 15 to 30 mg/kg, po administered on day 1 to day 19 measured on day 19 by hematoxylin and eosin staining based assay; format: organism-based; settings: in vivo; summary of the method: as §3
[17] = Cmax in Sprague-Dawley rat at 30 mg/kg, po measured up to 1440 mins by UPLC-QTOF/MS analysis; format: ADME, organism-based; design: dose 30 mg/kg, route oral; settings: in vivo
Homo sapiens [18] = species: Homo sapiens; experiment: Inhibition of BRD4/HDAC in human HCT116 cells assessed as increase in OSM mRNA level at 0.5 uM after 24 hrs by RT-PCR analysis; format: cell-based
Summary of the method: (§4)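 HCT-116 cells incubated 24 h with test agent (0.5 µM, 2.0 µM or 10 µM depending on compound); IL6, OSM, LIF and CTF1 mRNA levels then quantified.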

Homo sapiens [19] = species: Homo sapiens; experiment: Inhibition of BRD4/HDAC in human HCT116 cells assessed as increase in LIF mRNA level at 0.5 uM after 24 hrs by RT-PCR analysis; format: cell-based; summary of the method: as §4
HCT-116 [20] = experiment: Decrease in BRD4 expression in human HCT116 cells at 0.2 to 0.5 uM incubated for 24 hrs by western blot analysis; format: functional, cell-based
[21] = target: T1, Bromodomain-containing protein 4; experiment: Inhibition of BRD4 in human HCT116 cells assessed as induction of autophagy by measuring p62 degradation at 0.5 uM measured after 24 hrs by Western blot analysis; format: cell-based

## Cc1cc(-c2nc3sc4c(c3c(=O)[nH]2)CCN(C)C4)cc(C)c1OCCCCCC(=O)NO
[1]
  AUC(0-inf): 156 µg·h/mL
SW480
  Activity: Active
[2]
  pIC50: 6.15
HCT-116 [3]
  Activity: 8.2%
[4]
  pIC50: < 4.70
[5]
  pIC50: 6.03
Histone deacetylase 9
  pIC50: < 5.00
Histone deacetylase 5
  pIC50: < 5.00
Histone deacetylase 4
  pIC50: < 5.00
Histone deacetylase 2
  pIC50: 7.24
HCT-116 [6]
  Activity: Dose-dependent effect
[7]
  inhibition: Active
[8]
  inhibition: Active
[9]
  inhibition: Active
[10]
  inhibition: Dose-dependent effect
HCT-116 [11]
  Activity: inactive
[12]
  inhibition: Active
[13]
  inhibition: inactive
Mus musculus
  inhibition: Active
HCT-116 [14]
  Activity: Active
[15]
  Activity: Non-Toxic
[16]
  Activity: Non-Toxic
[17]
  Cmax: 5360 ng/mL
Homo sapiens [18]
  inhibition: Active
Homo sapiens [19]
  inhibition: Active
HCT-116 [20]
  inhibition: Active
[21]
  inhibition: Active
